Here are results for five compounds from PMC2664401 (Pharmaceutical research, 2008).

Data set [1] can be described thus: Stability in ocular tissue homogenates: retina/choroid. Type of data set: in vitro ADME. Conditions: rabbit, retina/choroid homogenate supernatant, pH 7.4.
Data set [2] can be described thus: Stability in ocular tissue homogenates: cornea. The data set is classed as in vitro ADME. Conditions: rabbit, corneal homogenate supernatant, pH 7.4.
Data set [3] has as its target T1, amino acid transporter B^0,+ (Oryctolagus cuniculus, UniProt G1T8K9).
T1 sequence (G1T8K9 1-637): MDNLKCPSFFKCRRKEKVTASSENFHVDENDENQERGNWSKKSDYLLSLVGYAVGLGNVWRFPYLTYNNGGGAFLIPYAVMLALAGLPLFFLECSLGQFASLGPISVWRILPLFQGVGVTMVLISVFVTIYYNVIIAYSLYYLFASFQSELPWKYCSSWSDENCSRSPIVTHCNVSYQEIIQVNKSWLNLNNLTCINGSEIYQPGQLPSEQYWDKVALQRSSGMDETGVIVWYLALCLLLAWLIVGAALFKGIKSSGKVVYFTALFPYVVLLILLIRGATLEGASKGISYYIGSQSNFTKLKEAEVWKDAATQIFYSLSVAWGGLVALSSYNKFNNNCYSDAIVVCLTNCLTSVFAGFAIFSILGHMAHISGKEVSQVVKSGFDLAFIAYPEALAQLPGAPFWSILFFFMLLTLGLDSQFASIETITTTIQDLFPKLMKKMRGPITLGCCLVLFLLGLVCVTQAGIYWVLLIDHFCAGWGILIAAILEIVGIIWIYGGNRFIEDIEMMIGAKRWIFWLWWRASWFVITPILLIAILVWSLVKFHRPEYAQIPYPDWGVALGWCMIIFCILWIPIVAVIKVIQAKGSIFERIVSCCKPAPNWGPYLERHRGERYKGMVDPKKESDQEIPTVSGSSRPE
The data set is described as follows: Transcorneal transport mechanism studies. The data set is classed as in vitro ADME, rabbit. Conditions: for Substrate of the corneal amino acid transporter B^0,+: concluded from rabbit corneal permeability with and without inhibitors.

Data set [4] in a line: Stability in ocular tissue homogenates: iris-ciliary body. Type of data set: in vitro ADME. Conditions: rabbit, iris-ciliary body homogenate supernatant, pH 7.4.
The next data set can be described thus: Solution. The data set is classed as physicochemical.
The nature of data set [5]: Aqueous solubility, shake flask method in water. The data set is classed as physicochemical. Conditions: for solubility at 24 h: water, 25 °C, thermodynamic from solid. The gist of the method:
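Excess solid test compound was added to 0.5 mL water pre-equilibrated at 25 °C and shaken in a water bath at 25 ± 0.5 °C and 75 rpm for 24 h. Aliquots were centrifuged, and the supernatant was filtered and assayed for drug content. Analysis was by HPLC on a C18 column with 15 mM phosphate (pH 2.5)/1% acetonitrile and fluorescence detection (ex 270, em 380). Runs were in duplicate.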

Data set [6] can be described thus: Hydrolysis in DPBS transport media. The data set is classed as physicochemical. Conditions: pH 7.4.
Data set [7] in a line: Stability in vitreous humor. Type of data set: in vitro ADME, rabbit. Conditions: for Apparent first order rate constant (k*): Vitreous Humor used as such, 37 °C, overall observed degradation; for half-life at 10 μg/mL: rabbit, vitreous humor (used as such).
For data set [8], the system named is amino acid transporter B^0,+. Conditions: xenopus laevis oocytes; cited from earlier work.
For data set [9] the following is noted: cited from earlier work.
The test system of a further data set is B^o,+. Conditions: a substrate of B^o,+; cited from earlier work.

The structures appear in SMILES notation. Several values for one entry are separate records, joined by “and”; a condition that tells them apart may be missing. Equal values may be shown once. Entries after “also recorded” stand apart in the source; their conditions may differ.

For `Cl.Nc1nc2c(ncn2COCCOC(=O)[C@@H](N)CC(=O)O)c(=O)[nH]1` [L-Asp-ACV, (S)-3-amino-4-(2-((2-amino-6-oxo-1H-purin-9(6H)-yl)methoxy)ethoxy)-4-oxobutanoic acid-HCl], the half-life at 10 μg/mL in data set [1] turned out to be 51.6 ± 1.6 min; in [2] it was 290 ± 12.2 min; in data set [4] it was 134 ± 5.1 min; in data set [7], 166 ± 3.9 min. For the same compound, the “Effect of glutamic acid on transcorneal transport” value in data set [3] (L-Glutamic acid 1 mM, pH 5) is reported as “not inhibited; also recorded: failed to inhibit”. The “Substrate of the corneal amino acid transporter B^0,+” value in data set [3] was “is a substrate”. Moreover, the “Transcorneal permeability in the presence of BCH” value in data set [3] (male, New Zealand albino, rabbit, 3 h) is 2.66±0.21 × 10^−6 cm.s^−1. Further, the half-life at 50 μg/mL in the data set “Solution” (borate buffer, pH 9) is 0.233 ± 0.00833 days; in “Solution” (hydrochloride buffer, pH 1.2), 26.1 ± 1.29 days; in the data set “Solution” (phosphate buffer, pH 7), 1.33 ± 0.0167 days; in “Solution” (phthalate buffer, pH 3), 15.5 ± 0.667 days; in “Solution” (phthalate buffer, pH 5), 10.9 ± 0.167 days. For the same compound, the solubility at 24 h in data set [5] was 3840 µg/mL and 10200 µM. This compound had a half-life in data set [6] (buffer) of 306 ± 6 min. Further, in [7], the “Apparent first order rate constant (k*)” value was 4.2 ± 0.1 ×10^3, min^−1.
Take `Nc1nc2c(ncn2COCCOC(=O)C[C@H](N)C(=O)O)c(=O)[nH]1` [acyclovir-L-aspartate β-ester]: in data set [8], the “Transport by the amino acid transporter B^0,+” value was “is transported”.
`Cl.Nc1nc2c(ncn2COCCOC(=O)[C@H](N)CC(=O)O)c(=O)[nH]1` [D-Asp-ACV, (R)-3-amino-4-(2-((2-amino-6-oxo-1H-purin-9(6H)-yl)methoxy)ethoxy)-4-oxobutanoic acid-HCl]: the half-life at 10 μg/mL stood at 1200 ± 88.1 min in data set [1], 224 ± 12.6 min in data set [2], 139 ± 10.1 min in [4] and 141 ± 15.1 min in data set [7]. The “Substrate of the corneal amino acid transporter B^0,+” value in data set [3] was “not a substrate”. For the same compound, the “Solubility, fold higher than that of ACV” value in data set [5] (relative to ACV) is “about 2 fold”. Moreover, the solubility at 24 h in data set [5] was 3850 µg/mL and 10200 µM. In [6] (DPBS), the half-life is 336 ± 12 min. Besides, the “Apparent first order rate constant (k*)” value in data set [7] is recorded as 5 ± 0.5 ×10^3, min^−1.
Take `Nc1nc2c(ncn2COCCO)c(=O)[nH]1` [ACV, acyclovir, reference compound]: the solubility at 24 h in data set [5] is 1200 µg/mL and 5300 µM. In addition, in [9], the “saturation solubility in water” value is on record as 1.2 mg/mL.
With `Nc1nc2c(ncn2COCCOC(=O)C(N)Cc2ccccc2)c(=O)[nH]1` (stereo not shown) [phenylalanine-ACV], in the data set with B^o,+, the “Transport of [^3H]-L-Arginine in the presence of prodrug” value is reported as “decreased transport”.
